Results from ChEMBL document CHEMBL4257512, “Synthesis and antiplasmodial activity of purine-based C-nucleoside analogues” (Medchemcomm, 2018).

Experiments:
Plasmodium falciparum [1] = experiment: Growth inhibition of Plasmodium falciparum ITG2 infected in human erythrocytes assessed as reduction in [3H]-isoleucine incorporation pretreated for 24 hrs followed by [3H]-isoleucine addition and measured after 18 hrs by liquid scintillation counting method; assay type: functional, organism-based
Plasmodium falciparum [2] = experiment: Growth inhibition of Plasmodium falciparum D6 infected in human erythrocytes assessed as reduction in [3H]-isoleucine incorporation pretreated for 24 hrs followed by [3H]-isoleucine addition and measured after 18 hrs by liquid scintillation counting method; assay type: functional, organism-based
[3] = Selectivity index, ratio of CC50 for African green monkey Vero cells to IC50 for chloroquine-resistant Plasmodium falciparum K1 asynchronous cultures infected in human erythrocytes; assay type: toxicity, cell-based; settings: read-out: Ratio CC50/IC50
Plasmodium falciparum [4] = experiment: Antiplasmodial activity against chloroquine-sensitive Plasmodium falciparum 3D7 asynchronous cultures infected in human erythrocytes measured after 72 hrs by SYBR Green1 dye based fluorescence assay; assay type: functional, organism-based; settings: 3D7, 72 h
How it was run: (§1)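 Parasites kept in human erythrocytes at 5% hematocrit in RPMI-1640 (HEPES) with 0.5% AlbuMaxII, 0.2% glucose, 0.2% bicarbonate, 15 µM hypoxanthine, 37 °C, CO₂. Two-fold serial dilutions spanning 5 µM to 78 nM were applied to asynchronous cultures at 0.8-1% parasitaemia, 1% haematocrit, for 72 h. SYBR Green I lysis buffer was added for 2 h, with fluorescence read at Ex 485/Em 535 nm. IC50 was derived from DNA signal against drug-free controls.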

[5] = Resistance index, ratio of IC50 for chloroquine-resistant Plasmodium falciparum K1 asynchronous cultures infected in human erythrocytes to IC50 for chloroquine-sensitive Plasmodium falciparum 3D7 asynchronous cultures infected in human erythrocytes; assay type: functional
[6] = Selectivity index, ratio of CC50 for African green monkey Vero cells to IC50 for chloroquine-sensitive Plasmodium falciparum 3D7 asynchronous cultures infected in human erythrocytes; assay type: toxicity, cell-based; settings: read-out: Ratio CC50/IC50
Plasmodium falciparum [7] = experiment: Antiplasmodial activity against chloroquine-resistant Plasmodium falciparum K1 asynchronous cultures infected in human erythrocytes measured after 72 hrs by SYBR Green1 dye based fluorescence assay; assay type: functional, organism-based; settings: K1, 72 h; how it was run: as §1
[8] = Cytotoxicity against African green monkey Vero cells after 3 days by resazurin dye based fluorescence assay; assay type: cell-based; settings: chlorocebus sabaeus
How it was run: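 VERO kidney cells kept in MEM with 15% FBS, 5% CO₂, 37 °C. Cells exposed to serial compound dilutions for three days. Then 10% resazurin added as viability marker. Fluorescence read at Ex 530 ± 25 nm / Em 590 ± 25 nm. Median cytotoxic concentration (CC₅₀) calculated from readings.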

| Structure (SMILES) | IC50 (Plasmodium falciparum [1]) [µM] | IC50 (Plasmodium falciparum [2]) [µM] | selectivity ratio [3] | IC50 (Plasmodium falciparum [4]) [µM] | Ratio IC50 [5] | selectivity ratio [6] | IC50 (Plasmodium falciparum [7]) [µM] | CC50 at 72 h [8] [µM] |
| --- | --- | --- | --- | --- | --- | --- | --- | --- |
| CN(C/C=C/CN)C[C@H]1O[C@@H](n2cnc3c(N)ncnc32)[C@H](O)[C@@H]1O | 2 to 3 | 2 to 3 | – | – | – | – | – | – |
| COC(=O)C[C@@H]([C@H]1O[C@@H]2OC(C)(C)O[C@@H]2[C@H]1OCc1ccccc1)n1cnc2c(N)ncnc21 | – | – | 14.3 | 4.44 | 1.07 | 15.4 | 4.79 | 68.4 |
| CCOC(=O)C[C@@H]([C@H]1O[C@@H]2OC(C)(C)O[C@@H]2[C@H]1Oc1ccccc1[N+](=O)[O-])n1cnc2c(N)ncnc21 | – | – | 19.5 | 3.56 | 1.38 | 27.1 | 4.93 | 96.3 |
| CC(=O)c1ccc(-n2cnc3c(N)ncnc32)cc1 | – | – | – | > 5 | – | – | – | – |
| CC1(C)O[C@H]2O[C@H]([C@H](CCO)n3cnc4c(N)ncnc43)[C@H](Oc3ccccc3[N+](=O)[O-])[C@H]2O1 | – | – | 33.3 | 3.62 | 1.11 | 37.1 | 4.7 | 148 |
| CC1(C)O[C@H]2O[C@H]([C@H](CC(=O)O)n3cnc4c(N)ncnc43)[C@H](Oc3ccccc3N)[C@H]2O1 | – | – | 18 | 4.82 | – | 13.9 | 3.72 | 67.1 |
| CCOC(=O)CCn1cnc2c(N)ncnc21 | – | – | – | > 5 | – | – | – | – |
| CC1(C)O[C@H]2O[C@H]([C@@H](CCO)n3cnc4c(NCc5ccccc5)ncnc43)[C@H](OCc3ccccc3)[C@H]2O1 | – | – | 15 | 4.11 | 1.21 | 18.2 | 4.99 | 74.9 |
| CCOC(=O)C[C@@H]([C@H]1O[C@@H]2OC(C)(C)O[C@@H]2[C@H]1OCc1ccccc1)n1cnc2c(NCc3ccccc3)ncnc21 | – | – | 50.4 | 1.61 | 0.7 | 35.7 | 1.14 | 57.5 |
| CC1(C)O[C@H]2O[C@H]([C@H](CCO)n3cnc4c(NCc5ccccc5)ncnc43)[C@H](OCc3ccccc3)[C@H]2O1 | – | – | 25.8 | 3.99 | 0.75 | 19.6 | 4.44 | 61.2 |
| CCCCCCCCCCCCNc1ncnc2c1ncn2[C@@H](CC(=O)OCC)[C@H]1O[C@@H]2OC(C)(C)O[C@@H]2[C@H]1OCc1ccccc1 | – | – | 72.1 | 0.88 | 1.28 | 92.6 | 1.13 | 81.5 |
| CC1(C)O[C@H]2O[C@H]([C@H](CCO)n3cnc4c(N)ncnc43)[C@H](OCc3ccccc3)[C@H]2O1 | – | – | 19.5 | 4.31 | 1.15 | 22.5 | 4.99 | 97.1 |
| CCOC(=O)C[C@H]([C@H]1O[C@@H]2OC(C)(C)O[C@@H]2[C@H]1OCc1ccccc1)n1cnc2c(NCc3ccccc3)ncnc21 | – | – | 23.5 | 3.6 | 0.63 | 14.8 | 2.27 | 53.3 |
| CCOC(=O)C[C@@H]([C@H]1O[C@@H]2OC(C)(C)O[C@@H]2[C@H]1Oc1ccccc1N)n1cnc2c(N)ncnc21 | – | – | < 17.9 | 4.47 | >1.11 | 20.1 | > 5 | 89.7 |
| CC(O)c1ccc(-n2cnc3c(N)ncnc32)cc1 (stereo not given) | – | – | – | > 5 | – | – | – | – |
| CC1(C)O[C@H]2O[C@H]([C@H](CCO)n3cnc4c(N)ncnc43)[C@@H](OCc3ccccc3)[C@H]2O1 | – | – | 31.5 | 4.52 | 1.29 | 40.9 | 4.09 | 148 |
| COC(=O)C[C@H]([C@H]1O[C@@H]2OC(C)(C)O[C@@H]2[C@H]1OCc1ccccc1)n1cnc2c(N)ncnc21 | – | – | 21.1 | 4.12 | 0.99 | 20.9 | 4.09 | 86.3 |
| CC1(C)O[C@H]2O[C@H]([C@@H](CCO)n3cnc4c(N)ncnc43)[C@H](Oc3ccccc3[N+](=O)[O-])[C@H]2O1 | – | – | 12.7 | 3.13 | 0.9 | 11.5 | 2.37 | 51.8 |
| CCOC(=O)C[C@H]([C@H]1O[C@@H]2OC(C)(C)O[C@@H]2[C@H]1Oc1ccccc1[N+](=O)[O-])n1cnc2c(N)ncnc21 | – | – | 28 | 4.24 | 1 | 28.1 | 4.25 | 119 |
| CCCCCCCCCCCCNc1ncnc2c1ncn2[C@H](CC(=O)OCC)[C@H]1O[C@@H]2OC(C)(C)O[C@@H]2[C@H]1OCc1ccccc1 | – | – | 17.5 | 1.01 | 2.54 | 44.5 | 2.57 | 45 |
